Results as given in ChEMBL document CHEMBL5154905, “Reversible Monoacylglycerol Lipase Inhibitors: Discovery of a New Class of Benzylpiperidine Derivatives” (J Med Chem, 2022).
The source made the active and inactive calls. The rule behind the calls is not given here.

How the values were obtained:
PDAC-3 [1] = test: Antiproliferative activity against human PDAC-3 cells assessed as cell growth inhibition incubated for 72 hrs by sulforhodamine B assay; assay type: functional, cell-based
Method in brief: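 Primary PDAC3 culture in RPMI-1640 with 10% newborn calf serum, penicillin/streptomycin, 37 °C, 5% CO2. Seeded 5000 cells/well; after 24 h exposed 72 h to MAGL inhibitor (0.1–50 μM, DMSO stock diluted in medium).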

PDAC-3 [2] = test: Induction of apoptosis in human PDAC-3 cells at IC50 measured after 72 hrs by Annexin-V/FITC staining based assay; assay type: functional, cell-based
Method in brief: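 Fixed with paraformaldehyde, stained with annexin V/FITC in HEPES-buffered saline (pH 7.4) with 2.5 mM CaCl2. Fluorescence read at ex 485/em 535 nm and normalised to cell number from crystal violet staining (595 nm). Triplicate measurements, expressed relative to untreated control.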

PDAC-3 [3] = test: Induction of apoptosis in human PDAC-3 cells assessed as increase in caspase-3 level at IC50 measured after 72 hrs by immunoassay; assay type: functional, cell-based
Method in brief: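 Cell extracts assayed with a human active caspase-3 ELISA; absorbance 450 nm minus 540 nm. Quantified against a recombinant human caspase-3 standard curve. Triplicate measurements, expressed relative to untreated cells.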

[4] = molecular target: T1, Monoacylglycerol lipase ABHD6 (Mus musculus) (UniProt Q8R2Y0); test: Inhibition of ABHD6 in mouse brain membrane at 10 uM using TAMRA-FP serine hydrolase probe as substrate preincubated for 25 mins followed by substrate addition and measured after 25 mins SDS-PAGE analysis; assay type: cell membranes; settings: time 50.0 min
T1 sequence (whole entry): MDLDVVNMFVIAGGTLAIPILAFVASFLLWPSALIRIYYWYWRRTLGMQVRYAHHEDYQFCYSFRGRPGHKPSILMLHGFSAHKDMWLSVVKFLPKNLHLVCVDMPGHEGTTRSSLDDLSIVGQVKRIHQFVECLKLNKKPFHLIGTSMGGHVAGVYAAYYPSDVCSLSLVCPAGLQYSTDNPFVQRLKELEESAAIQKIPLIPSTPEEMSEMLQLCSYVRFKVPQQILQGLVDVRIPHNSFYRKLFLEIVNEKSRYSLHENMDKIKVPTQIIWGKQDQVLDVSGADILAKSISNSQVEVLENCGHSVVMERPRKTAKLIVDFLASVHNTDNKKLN
Method in brief: (§1)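 Mouse half-brain membrane fraction (800g supernatants spun at 16000g, 4 °C; pellet in 50 mM Tris-HCl pH 7.4), diluted to 4 mg/mL in PBS. Preincubated 25 min at 25 °C with test agent (10 μM final) or DMSO, then TAMRA-FP (125 nM final) 25 min at 25 °C. Stopped in Laemmli buffer at 90 °C, run on 12% SDS-PAGE, in-gel fluorescence read. Coomassie confirmed loading. Three independent experiments.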

[5] = molecular target: T2, Fatty-acid amide hydrolase 1 (Mus musculus) (UniProt O08914); test: Inhibition of FAAH in mouse brain membrane at 10 uM using TAMRA-FP serine hydrolase probe as substrate preincubated for 25 mins followed by substrate addition and measured after 25 mins SDS-PAGE analysis; assay type: cell membranes; settings: time 50.0 min; method in brief: as §1
T2 sequence (whole entry): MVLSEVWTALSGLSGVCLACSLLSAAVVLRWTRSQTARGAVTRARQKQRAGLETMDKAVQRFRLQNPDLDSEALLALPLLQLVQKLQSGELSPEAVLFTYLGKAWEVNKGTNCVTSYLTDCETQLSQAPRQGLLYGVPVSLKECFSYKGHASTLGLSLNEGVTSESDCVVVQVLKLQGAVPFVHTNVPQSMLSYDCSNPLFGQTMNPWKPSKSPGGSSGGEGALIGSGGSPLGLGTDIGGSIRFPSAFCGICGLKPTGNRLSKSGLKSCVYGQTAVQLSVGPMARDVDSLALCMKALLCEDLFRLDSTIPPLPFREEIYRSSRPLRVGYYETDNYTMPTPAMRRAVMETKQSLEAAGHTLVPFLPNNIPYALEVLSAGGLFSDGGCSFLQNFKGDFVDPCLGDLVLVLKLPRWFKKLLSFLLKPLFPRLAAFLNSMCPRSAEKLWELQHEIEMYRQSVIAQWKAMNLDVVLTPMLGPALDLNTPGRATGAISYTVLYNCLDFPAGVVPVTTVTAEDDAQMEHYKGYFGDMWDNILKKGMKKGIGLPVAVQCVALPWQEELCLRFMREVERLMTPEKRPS

[6] = molecular target: T3, Lysophosphatidylserine lipase ABHD12 (Mus musculus) (UniProt Q99LR1); test: Inhibition of ABHD12 in mouse brain membrane at 10 uM using TAMRA-FP serine hydrolase probe as substrate preincubated for 25 mins followed by substrate addition and measured after 25 mins SDS-PAGE analysis; assay type: cell membranes; settings: time 50.0 min; method in brief: as §1
T3 sequence (whole entry): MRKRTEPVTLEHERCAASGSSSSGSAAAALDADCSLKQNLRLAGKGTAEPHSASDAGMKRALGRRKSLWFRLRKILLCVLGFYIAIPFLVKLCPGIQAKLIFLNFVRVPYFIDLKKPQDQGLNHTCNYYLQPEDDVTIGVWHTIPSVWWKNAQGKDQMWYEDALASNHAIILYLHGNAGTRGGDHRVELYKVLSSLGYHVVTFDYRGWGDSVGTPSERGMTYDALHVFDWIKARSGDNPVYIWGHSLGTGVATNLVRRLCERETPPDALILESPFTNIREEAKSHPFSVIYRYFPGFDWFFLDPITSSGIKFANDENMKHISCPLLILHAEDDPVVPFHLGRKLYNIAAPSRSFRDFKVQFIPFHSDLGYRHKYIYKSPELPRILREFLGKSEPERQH

PDAC-3 [7] = test: Induction of apoptosis in human PDAC-3 cells assessed as reduction in Bcl-2 […] expression at 5 times IC50 incubated for 24 hrs by qRT-PCR analysis; assay type: functional, cell-based
[8] = Apparent permeability of the compound in PBS buffer pH 7.4 assessed as membrane retention at 0.5 mM incubated for 5 hrs by PAMPA based UV/LC-MS analysis; assay type: ADME; settings: pH 7.4, 5 h, 500 µM
[9] = Stability of the compound in MeOH solution at 500 uM measured up to 24 hrs by UV/LC-MS analysis; assay type: physicochemical
[10] = Cytotoxicity against human hTERT-HPNE cells assessed as cell growth inhibition incubated for 72 hrs by sulforhodamine B assay; assay type: toxicity, cell-based
Method in brief: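 SRB growth-inhibition assay. Cells were seeded at 5000 per well and treated after 24 h, once a monolayer had formed, with MAGL inhibitors (0.1–50 μM) for 72 h. Cells were then fixed with trichloroacetic acid at 4 °C and stained with SRB. Bound dye was dissolved in Tris base and read at 490 and 540 nm. IC50 came from curve fitting.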

[11] = Induction of apoptosis in human PDAC-2 cells assessed as fold change in apoptotic rate at IC50 measured after 72 hrs by Annexin-V/FITC staining based assay relative to control; assay type: functional
Method in brief: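 Then paraformaldehyde-fixed and stained with annexin V/FITC in HEPES/NaCl/CaCl2 buffer, pH 7.4. Fluorescence read at ex 485/em 535 nm, normalised to cell number by crystal violet (595 nm). Expressed relative to untreated control (=1). Triplicate, mean ± SEM.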

PDAC-3 [12] = test: Antimigratory activity against human PDAC-3 cells assessed as reduction in MMP9 expression at 5 times IC50 incubated for 24 hrs by qRT-PCR analysis; assay type: functional, cell-based
PDAC-3 [13] = test: Synergistic antiproliferative activity against human PDAC-3 cells assessed as increase in ENT1 expression at 5 times IC50 incubated for 24 hrs in presence of gemcitabine by qRT-PCR analysis; assay type: functional, cell-based
[14] = Stability of the compound in pooled human plasma at 3 mM measured up to 24 hrs by UV/LC-MS assay; assay type: ADME, cell-free; settings: read-out: Stability
[15] = Aqueous solubility of compound at 1 mg/ml incubated for 24 hrs by LC-MS/MS analysis; assay type: physicochemical; settings: buffer
[16] = Stability of the compound in PBS buffer at pH 7.4 at 500 uM measured up to 24 hrs by UV/LC-MS analysis; assay type: physicochemical; settings: pH 7.4, 24 h

## O=C(OC(C(F)(F)F)C(F)(F)F)N1CCN(Cc2ccc(C(F)(F)F)cc2N2CCCC2)CC1
PDAC-3 [1]
  Activity: Active
PDAC-3 [2]
  Activity: Active
PDAC-3 [3]
  Activity: Active

## CN(Cc1cccc(-c2ccncc2)c1)C(=O)Oc1ccc(-c2ccc(C(N)=O)cc2)cc1
[4]
  inhibition: Active

## NC(=O)c1cccc(-c2cccc(OC(=O)NC3CCCCC3)c2)c1
[5]
  inhibition: Active

## CCCCCCCCCCC[C@@H](C[C@@H]1OC(=O)[C@H]1CCCCCC)OC(=O)[C@H](CC(C)C)NC=O
[4]
  inhibition: Active
[6]
  inhibition: Active

## O=C(Oc1ccc([N+](=O)[O-])cc1)N1CCC(C(O)(c2ccc3c(c2)OCO3)c2ccc3c(c2)OCO3)CC1
PDAC-3 [1]
  Activity: Active
PDAC-3 [2]
  Activity: Active
PDAC-3 [3]
  Activity: Active

## Nc1ccn([C@@H]2O[C@H](CO)[C@@H](O)C2(F)F)c(=O)n1
PDAC-3 [2]
  Activity: Active
PDAC-3 [3]
  Activity: Active

## O=C(c1cc(O)ccc1F)N1CCC(Cc2cccc(Oc3cc(C(F)(F)F)ccn3)c2)CC1
PDAC-3 [7]
  Activity: Active
[8]
  R%: 38.9%
[9]
  Stability: > 24 h
[10]
  IC50 at 72 h: > 20 µM
[11]
  fold change (FC): 4
PDAC-3 [12]
  Activity: Active
PDAC-3 [13]
  Activity: Active
[14]
  half-life at 3000 µM: > 1440 min
PDAC-3 [2]
  Activity: Active
[15]
  logS0: < -8.676
  solubility: < 1 ng/mL
PDAC-3 [3]
  Activity: Active
[16]
  Stability: > 24 h

## O=C(c1ccc(Sc2cccc(C(F)(F)F)c2)cc1)C1CCN(C(=O)c2cc(O)ccc2F)CC1
[8]
  R%: 52.6%
[9]
  Stability: > 24 h
[14]
  half-life at 3000 µM: > 1440 min
[15]
  logS0: < -8.702
  solubility: < 1 ng/mL
[16]
  Stability: > 24 h
